Data reported in ChEMBL document CHEMBL1153576, “Novel ureas and thioureas of 15-membered azalides with antibacterial activity against key respiratory pathogens” (Eur J Med Chem, 2009).
Values after ≈ are worked out from the molar mass of the structure shown.

Legend:
Type in all cases: functional
Streptococcus pneumoniae [1] = assay: Antibacterial activity against efflux-mediated macrolide-resistant Streptococcus pneumoniae after 16 to 22 hrs by broth microdilution method
Procedure, shortened: (§1)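 Two-fold serial dilutions in microdilution trays, following the CLSI dilution standard for aerobic bacteria. Medium was Mueller–Hinton broth with 5% horse serum for streptococci. Stocks were made at 5 mg/ml in DMF. Inoculum came from a direct colony suspension adjusted by turbidity to about 5 × 10⁴ CFU/well final. Incubation was at 35 °C for 16–22 h. MIC is the lowest concentration completely inhibiting growth (99% inhibition).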

Moraxella catarrhalis = assay: Antibacterial activity against Moraxella catarrhalis ATCC 23246 after 16 to 22 hrs by broth dilution method
Procedure, shortened: (§2)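 Broth microdilution per the CLSI approved standard (sixth edition), using two-fold serial dilutions of compound in Mueller–Hinton broth. Stocks at 5 mg/ml in DMF. Inoculum came from a direct colony suspension adjusted by turbidity to about 5 × 10⁴ CFU/well final. Trays were incubated at 35 °C for 16–22 h. MIC is the lowest concentration completely inhibiting growth (99% inhibition).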

Streptococcus pyogenes [2] = assay: Antibacterial activity against efflux-mediated macrolide-resistance Streptococcus pyogenes after 16 to 22 hrs by broth microdilution method; procedure, shortened: as §1
Escherichia coli = assay: Antibacterial activity against Escherichia coli ATCC 25922 after 16 to 22 hrs by broth dilution method; procedure, shortened: as §2
Streptococcus pyogenes [3] = assay: Antibacterial activity against inducible macrolide-lincosamide-streptogramin-resistant Streptococcus pyogenes 16 to 22 hrs by broth microdilution method; procedure, shortened: as §1
Streptococcus pneumoniae [4] = assay: Antibacterial activity against erythromycin-susceptible Streptococcus pneumoniae after 16 to 22 hrs by broth microdilution method
Procedure, shortened: (§3)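 Streptococci tested by CLSI broth microdilution in Mueller–Hinton broth with 5% horse serum, using two-fold serial dilutions. Compounds were dissolved in DMF at 5 mg/ml (stock). Inoculum was a turbidity-adjusted direct colony suspension giving about 5 × 10⁴ CFU/well. Trays were held at 35 °C for 16–22 h. MIC is the lowest concentration completely inhibiting growth (99%).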

Enterococcus faecalis = assay: Antibacterial activity against Enterococcus faecalis ATCC 29212 after 16 to 22 hrs by broth dilution method; procedure, shortened: as §2
Streptococcus pneumoniae [5] = assay: Antibacterial activity against constitutive macrolide-lincosamide-streptogramin-resistant Streptococcus pneumoniae after 16 to 22 hrs by broth microdilution method; procedure, shortened: as §1
Staphylococcus aureus = assay: Antibacterial activity against Staphylococcus aureus ATCC 29213 after 16 to 22 hrs by broth microdilution method; procedure, shortened: as §2
Streptococcus pyogenes [6] = assay: Antibacterial activity against erythromycin-susceptible Streptococcus pyogenes after 16 to 22 hrs by broth microdilution method; procedure, shortened: as §3
Haemophilus influenzae = assay: Antibacterial activity against Haemophilus influenzae ATCC 49247 after 16 to 22 hrs by broth dilution method
Procedure, shortened: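 Microdilution trays following the CLSI standard, with two-fold serial dilutions in supplemented broth suited to H. influenzae. DMF stocks at 5 mg/ml. Inoculum prepared from a turbidity-adjusted direct colony suspension to about 5 × 10⁴ CFU/well final. Incubated at 35 °C for 16–22 h. MIC is the lowest concentration giving complete (99%) growth inhibition.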

Compound | MIC (Streptococcus pneumoniae [1]) | MIC (Moraxella catarrhalis) | MIC (Streptococcus pyogenes [2]) | MIC (Escherichia coli) | MIC (Streptococcus pyogenes [3]) | MIC (Streptococcus pneumoniae [4]) | MIC (Enterococcus faecalis) | MIC (Streptococcus pneumoniae [5]) | MIC (Staphylococcus aureus) | MIC (Streptococcus pyogenes [6]) | MIC (Haemophilus influenzae)
CC[C@H]1OC(=O)[C@H](C)[C@@H](O[C@H]2C[C@@](C)(OC)[C@@H](O)[C@H](C)O2)[C@H](C)[C@@H](O[C@@H]2O[C@H](C)C[C@H](N(C)C)[C@H]2O)[C@](C)(O)C[C@@H](C)CN(CCCNC(=S)Nc2cccc3ccccc23)[C@H](C)[C@@H](O)[C@]1(C)O | 4 µg/mL (≈ 4.09 µM) | 1 µg/mL (≈ 1.02 µM) | 4 µg/mL (≈ 4.09 µM) | 8 µg/mL (≈ 8.19 µM) | 4 µg/mL (≈ 4.09 µM) | ≤ 0.125 µg/mL | 8 µg/mL (≈ 8.19 µM) | > 64 µg/mL | 1 µg/mL (≈ 1.02 µM) | ≤ 0.125 µg/mL | 2 µg/mL (≈ 2.05 µM)
CC[C@H]1OC(=O)[C@H](C)[C@@H](O[C@H]2C[C@@](C)(OC)[C@@H](O)[C@H](C)O2)[C@H](C)[C@@H](O[C@@H]2O[C@H](C)C[C@H](N(C)C)[C@H]2O)[C@](C)(O)C[C@@H](C)CN(CCCNC(=O)Nc2ccc3ccccc3c2)[C@H](C)[C@@H](O)[C@]1(C)O | 4 µg/mL (≈ 4.16 µM) | 0.25 µg/mL (≈ 0.26 µM) | 4 µg/mL (≈ 4.16 µM) | 16 µg/mL (≈ 16.6 µM) | 2 µg/mL (≈ 2.08 µM) | ≤ 0.125 µg/mL | 8 µg/mL (≈ 8.32 µM) | 16 µg/mL (≈ 16.6 µM) | 1 µg/mL (≈ 1.04 µM) | ≤ 0.125 µg/mL | 2 µg/mL (≈ 2.08 µM)
CC[C@H]1OC(=O)[C@H](C)[C@@H](O[C@H]2C[C@@](C)(OC)[C@@H](O)[C@H](C)O2)[C@H](C)[C@@H](O[C@@H]2O[C@H](C)C[C@H](N(C)C)[C@H]2O)[C@](C)(O)C[C@@H](C)CN(CCCNC(=O)NC(C)C)[C@H](C)[C@@H](O)[C@]1(C)O | 32 µg/mL (≈ 36.5 µM) | 1 µg/mL (≈ 1.14 µM) | 32 µg/mL (≈ 36.5 µM) | 16 µg/mL (≈ 18.2 µM) | 8 µg/mL (≈ 9.12 µM) | ≤ 0.125 µg/mL | 32 µg/mL (≈ 36.5 µM) | > 64 µg/mL | 2 µg/mL (≈ 2.28 µM) | ≤ 0.125 µg/mL | 16 µg/mL (≈ 18.2 µM)
CC[C@H]1OC(=O)[C@H](C)[C@@H](O[C@H]2C[C@@](C)(OC)[C@@H](O)[C@H](C)O2)[C@H](C)[C@@H](O[C@@H]2O[C@H](C)C[C@H](N(C)C)[C@H]2O)[C@](C)(O)C[C@@H](C)CN(CCCN(CCC#N)C(=O)NCCc2ccccc2)[C@H](C)[C@@H](O)[C@]1(C)O | 64 µg/mL (≈ 64.5 µM) | 16 µg/mL (≈ 16.1 µM) | 64 µg/mL (≈ 64.5 µM) | > 64 µg/mL | 32 µg/mL (≈ 32.2 µM) | ≤ 0.125 µg/mL | 64 µg/mL (≈ 64.5 µM) | > 64 µg/mL | 4 µg/mL (≈ 4.03 µM) | ≤ 0.125 µg/mL | 32 µg/mL (≈ 32.2 µM)
CC[C@H]1OC(=O)[C@H](C)[C@@H](O[C@H]2C[C@@](C)(OC)[C@@H](O)[C@H](C)O2)[C@H](C)[C@@H](O[C@@H]2O[C@H](C)C[C@H](N(C)C)[C@H]2O)[C@](C)(O)C[C@@H](C)CN(CCCNC(=O)NCCc2ccccc2)[C@H](C)[C@@H](O)[C@]1(C)O | 32 µg/mL (≈ 34.1 µM) | 2 µg/mL (≈ 2.13 µM) | 32 µg/mL (≈ 34.1 µM) | 16 µg/mL (≈ 17 µM) | 8 µg/mL (≈ 8.52 µM) | ≤ 0.125 µg/mL | 16 µg/mL (≈ 17 µM) | > 64 µg/mL | 1 µg/mL (≈ 1.06 µM) | ≤ 0.125 µg/mL | 16 µg/mL (≈ 17 µM)
CC[C@H]1OC(=O)[C@H](C)[C@@H](O[C@H]2C[C@@](C)(OC)[C@@H](O)[C@H](C)O2)[C@H](C)[C@@H](O[C@@H]2O[C@H](C)C[C@H](N(C)C)[C@H]2O)[C@](C)(O)C[C@@H](C)CN(CCCN(CCC#N)C(=O)NCc2ccccc2)[C@H](C)[C@@H](O)[C@]1(C)O | 16 µg/mL (≈ 16.4 µM) | 0.5 µg/mL (≈ 0.511 µM) | 8 µg/mL (≈ 8.18 µM) | 8 µg/mL (≈ 8.18 µM) | 16 µg/mL (≈ 16.4 µM) | ≤ 0.125 µg/mL | 32 µg/mL (≈ 32.7 µM) | 64 µg/mL (≈ 65.4 µM) | 2 µg/mL (≈ 2.04 µM) | ≤ 0.125 µg/mL | 4 µg/mL (≈ 4.09 µM)
CC[C@H]1OC(=O)[C@H](C)[C@@H](O[C@H]2C[C@@](C)(OC)[C@@H](O)[C@H](C)O2)[C@H](C)[C@@H](O[C@@H]2O[C@H](C)C[C@H](N(C)C)[C@H]2O)[C@](C)(O)C[C@@H](C)CN(CCCNC(=S)NCCCc2ccccc2)[C@H](C)[C@@H](O)[C@]1(C)O | 8 µg/mL (≈ 8.25 µM) | 1 µg/mL (≈ 1.03 µM) | 4 µg/mL (≈ 4.13 µM) | 16 µg/mL (≈ 16.5 µM) | 4 µg/mL (≈ 4.13 µM) | ≤ 0.125 µg/mL | 16 µg/mL (≈ 16.5 µM) | > 64 µg/mL | 0.5 µg/mL (≈ 0.516 µM) | ≤ 0.125 µg/mL | 2 µg/mL (≈ 2.06 µM)
CC[C@H]1OC(=O)[C@H](C)[C@@H](O[C@H]2C[C@@](C)(OC)[C@@H](O)[C@H](C)O2)[C@H](C)[C@@H](O[C@@H]2O[C@H](C)C[C@H](N(C)C)[C@H]2O)[C@](C)(O)C[C@@H](C)CN(CCCNC(=O)NC(C)c2cccc3ccccc23)[C@H](C)[C@@H](O)[C@]1(C)O (stereo partly drawn) | 16 µg/mL (≈ 16.2 µM) | 0.25 µg/mL (≈ 0.253 µM) | 8 µg/mL (≈ 8.09 µM) | 32 µg/mL (≈ 32.3 µM) | 2 µg/mL (≈ 2.02 µM) | ≤ 0.125 µg/mL | 8 µg/mL (≈ 8.09 µM) | 16 µg/mL (≈ 16.2 µM) | 1 µg/mL (≈ 1.01 µM) | ≤ 0.125 µg/mL | 2 µg/mL (≈ 2.02 µM)
